CHO parental Ca: counter-screen: ATP calcium response change in parental CHO cells; AID 463079; inhibition, % at 5.6 µM; parental CHO-K1, ATP-induced calcium, Fluo-8 fluorescence; 330,000 compounds, 0.63% hits;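 active = inhibition above that plate's mean sample inhibition plus 3 SD, cut at about 26% in these data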;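 also: 0% = ATP-challenged DMSO wells and 100% = DMSO wells without ATP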
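Test system: untransfected parental CHO cell line; also added: ATP stimulus; dosing: 5.6 µM, single dose; signal: calcium-sensitive Fluo-8 fluorescence; measure: percent inhibition of ATP-evoked calcium rise, normalized to controls; benchmarks: low control ATP plus DMSO, high control DMSO only; replication: one well per compound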
GalR3 antagonist: antagonists of human GalR3; inhibition, % at 3 µM; 360,000 compounds, 0.44% hits; HEK293 GalR3-CNG cAMP membrane potential fluorescence; galR3 body fused to GalR1 C-terminus; AID 651719;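 active = inhibition above the screen-wide average plus 3 SD, cut at about 13% in these data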;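 also: forskolin and galanin both at EC90 stimulate the cells; cAMP rise reported by CNG channel membrane potential dye signal; 0% = forskolin plus galanin with DMSO and 100% = forskolin alone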
GPR7 antag: antagonists of human GPR7 (neuropeptides B/W receptor 1); 290,000 compounds, 1.1% hits; P48145; inhibition, % at 4.4 µM; GPR7-expressing cells, fluorescence antagonist assay; in the data active = inhibition above about 16%, passing the limit was not always enough;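 also: cells stimulated with the agonist NPW; 0% = agonist with vehicle and 100% = vehicle without agonist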
OX1R antag-1: antagonists of human orexin 1 receptor | O43613 | CHO/OX1R cells, Fluo-8 calcium fluorescence, orexin A | inhibition, % at 5 µM | 330,000 compounds, 0.43% hits;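 active = inhibition above its plate's threshold, mean inhibition of all tested compounds on the plate plus 3 SD, cut at about 37% in these data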;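 also: 0% = orexin A challenge wells and 100% = SB-334867-A antagonist wells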
Target sequence (O43613 whole entry, looked up): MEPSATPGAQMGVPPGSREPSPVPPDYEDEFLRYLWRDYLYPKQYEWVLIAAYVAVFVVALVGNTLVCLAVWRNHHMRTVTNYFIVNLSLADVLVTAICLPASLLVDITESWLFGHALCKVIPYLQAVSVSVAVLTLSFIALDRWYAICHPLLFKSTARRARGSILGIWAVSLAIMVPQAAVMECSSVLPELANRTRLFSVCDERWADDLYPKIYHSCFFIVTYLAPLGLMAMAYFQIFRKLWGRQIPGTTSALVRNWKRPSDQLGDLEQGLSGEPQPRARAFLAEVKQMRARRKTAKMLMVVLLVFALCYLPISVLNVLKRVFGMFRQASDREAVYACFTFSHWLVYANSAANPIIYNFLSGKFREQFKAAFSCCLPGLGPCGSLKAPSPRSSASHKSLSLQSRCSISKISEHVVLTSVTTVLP
OX1R antag-2: OX1R (human) antagonism; OX1R-expressing cells, FRET antagonist read-out; inhibition, % at 6.6 µM; 330,000 compounds, 1.8% hits; in the data active = inhibition mostly above about 38%, no sharp cut-off; inactive = mostly below about 40%;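 also: 0% = agonist challenge alone and 100% = reference antagonist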
OX1R Fluo8 conf: OX1R (human) antagonism, confirmed. inhibition, % at 5 µM. CHO/OX1R cells, orexin A calcium Fluo-8 fluorescence. shares compounds with OX1R antag-1. 1,100 compounds, 38% hits; in the data active = inhibition above about 29%;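 also: 0% = agonist challenge alone and 100% = reference antagonist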
CHO Ca counter: counter-screen for OX1R antagonists: effect in parental CHO cells. inhibition, % at 5.6 µM. shares compounds with OX1R antag-1. 1,100 compounds, 9.3% hits. AID 492965. parental CHO-K1, ATP-induced calcium, Fluo-8 fluorescence;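 active = inhibition above a per-plate limit, the mean inhibition of that plate's test compounds plus 3 SD, cut at about 25% in these data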;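 also: 0% = ATP challenge with DMSO and 100% = DMSO without ATP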
Active calls of the source: *. A selection: hits, their analogues and other compounds. The true share with any hit is near 3.1%.

What do the screens show for `COc1ccccc1C1/C(=C(\O)c2ccc3c(c2)OCCO3)C(=O)C(=O)N1Cc1cccnc1` (configuration not stated)?
CHO parental Ca: -5; GalR3 antagonist: -4; GPR7 antag: 1; OX1R antag-1: 3; OX1R antag-2: 1

Results for NC(=O)c1ccc(NC(=O)c2ccc(CN3CCOCC3)cc2)cc1 ?
CHO parental Ca: 1; GalR3 antagonist: -3; GPR7 antag: -3; OX1R antag-1: 0; OX1R antag-2: 5

How did N/C(=N\OC(=O)c1cccc(Cn2cc(C(F)(F)F)ccc2=O)c1)c1ccc(Cl)cc1 do in these assays?
CHO parental Ca: -16; GalR3 antagonist: 0; GPR7 antag: -9; OX1R antag-1: -35; OX1R antag-2: 4

How did COC(=O)CSc1nnc(-c2ccc(S(=O)(=O)NCc3ccccc3Cl)cc2)o1 do in these assays?
CHO parental Ca: 12; GalR3 antagonist: -3; GPR7 antag: 14; OX1R antag-1: 26; OX1R antag-2: 14; OX1R Fluo8 conf: 33*; CHO Ca counter: 10

How did CCSC1=N/C(=C\C=C2/Oc3ccccc3N2CC)C(=O)S1 do in these assays?
CHO parental Ca: 12; GalR3 antagonist: -6; GPR7 antag: 3; OX1R antag-1: 32; OX1R antag-2: 42; OX1R Fluo8 conf: 16; CHO Ca counter: 12

Results for CCOc1ccc(C2NC(=O)Cc3cc(OC)c(OC)cc32)cc1 (configuration not stated) ?
CHO parental Ca: -8; GalR3 antagonist: -13; GPR7 antag: -1; OX1R antag-1: -28; OX1R antag-2: 10

How did CCn1c(CNC(=O)c2ccccc2F)cc2cc(C)ccc21 do in these assays?
GalR3 antagonist: -3; GPR7 antag: 0

Results for C=CCn1c(N)cc(=O)nc1SCC(=O)Nc1ccc(C(=O)OCC)cc1 ?
CHO parental Ca: -12; GalR3 antagonist: -8; GPR7 antag: 6; OX1R antag-1: -20; OX1R antag-2: 10

Results for O=C(N/N=C/c1ccco1)c1cc(-c2ccc3ccccc3c2)n[nH]1 ?
CHO parental Ca: -1; GalR3 antagonist: -8; GPR7 antag: -6; OX1R antag-1: 44*; OX1R antag-2: 42; OX1R Fluo8 conf: 5; CHO Ca counter: -3

What do the screens show for `CCCCCCn1c(=O)n2n(c1=O)[C@@H]1CN(S(=O)(=O)c3ccc(C)cc3)C[C@]1(O)[C@@H](OC(=O)NCc1ccco1)C2`?
GalR3 antagonist: -6

Results for CC1(N(O)/C=C2\C=CC=CC2=O)CCCCC1=O (configuration not stated) ?
CHO parental Ca: 7; GalR3 antagonist: -8; GPR7 antag: -13; OX1R antag-1: -14; OX1R antag-2: 9

Results for CC1(C(=O)Nc2ccc3c(c2)OCO3)CCN1C(=O)CCC1CCCC1 (configuration not stated) ?
GalR3 antagonist: -8

How did COc1cc(/C=C/C(=O)CC(=O)/C=C/c2ccc(O)c(OC)c2)ccc1O do in these assays?
CHO parental Ca: 23; GPR7 antag: -16; OX1R antag-1: 34; OX1R antag-2: 10; OX1R Fluo8 conf: 31*; CHO Ca counter: 30*

What do the screens show for `COc1cccc(/C=C2\SC(=S)N(CCC(=O)NNC(=O)c3ccccc3OC)C2=O)c1`?
CHO parental Ca: -9; GalR3 antagonist: -7; GPR7 antag: -14; OX1R antag-1: -17; OX1R antag-2: 14

What do the screens show for `O=C(NCC(=O)N1CCCCC1)c1ccc2ccccc2c1`?
CHO parental Ca: 2; GalR3 antagonist: -4; GPR7 antag: -12; OX1R antag-1: 12; OX1R antag-2: 8

Results for O=C(CN1c2cccc3cccc(c23)S1(=O)=O)N1CCOCC1 ?
CHO parental Ca: -7; GalR3 antagonist: -1; GPR7 antag: -9; OX1R antag-1: -16; OX1R antag-2: 20

How did COc1ccc(C(=O)/C(C#N)=N/Nc2ccc([N+](=O)[O-])cc2)cc1 do in these assays?
CHO parental Ca: 23; GalR3 antagonist: -1; GPR7 antag: 0; OX1R antag-1: 31; OX1R antag-2: 56; OX1R Fluo8 conf: 17; CHO Ca counter: 55*

How did Cc1ccccc1-c1nnn(Cc2cccc(S(=O)(=O)N3CCOCC3)c2)n1 do in these assays?
CHO parental Ca: 5; GalR3 antagonist: -7; OX1R antag-1: 44*; OX1R antag-2: 10; OX1R Fluo8 conf: 44*; CHO Ca counter: 16

Results for O=C(NCc1ccncc1)[C@@H]1CCCN1C(=O)[C@@H]1CCCN1C(=O)c1ccccc1Cl ?
GalR3 antagonist: -5

Results for COC(=O)[C@H](Cc1c[nH]c2ccccc12)NC(=O)CCCc1c[nH]c2ccccc12 ?
CHO parental Ca: 23; GalR3 antagonist: -12; GPR7 antag: 12; OX1R antag-1: 47; OX1R antag-2: 40; OX1R Fluo8 conf: 64*; CHO Ca counter: 15

How did O=[N+]([O-])c1ccc(CN2CCN(c3ccc([N+](=O)[O-])cc3)CC2)cc1 do in these assays?
CHO parental Ca: 7; GalR3 antagonist: -13; GPR7 antag: 36; OX1R antag-1: -5; OX1R antag-2: 3

What do the screens show for `O=C(NCc1ccccc1)C(c1ccc(F)cc1)N(Cc1ccco1)C(=O)c1ccccn1` (configuration not stated)?
CHO parental Ca: -18; GalR3 antagonist: -1; GPR7 antag: 7; OX1R antag-1: -13; OX1R antag-2: 10

How did Cc1ccc(C)c(OCC(=O)N/N=C/c2c(C)nn(-c3ccccc3)c2Cl)c1 do in these assays?
CHO parental Ca: -20; GalR3 antagonist: -2; GPR7 antag: 5; OX1R antag-1: 34; OX1R antag-2: 31; OX1R Fluo8 conf: 10; CHO Ca counter: -9

Results for COCCN=c1scc(-c2cc(OC)ccc2OC)n1/N=C/c1c[nH]c2ccccc12 ?
CHO parental Ca: 0; GalR3 antagonist: -7; GPR7 antag: 8; OX1R antag-1: 31; OX1R antag-2: 42; OX1R Fluo8 conf: 35*; CHO Ca counter: -10

What do the screens show for `COc1cc(NC(=S)NCc2ccco2)cc(OC)c1OC`?
CHO parental Ca: -9; GalR3 antagonist: 0; GPR7 antag: -7; OX1R antag-1: 77*; OX1R antag-2: 13; OX1R Fluo8 conf: -5; CHO Ca counter: -8

Results for CC1(C(=O)NS(=O)(=O)C2CC2)CCN(C(=O)c2ccc(F)cc2Cl)C1 (configuration not stated) ?
GalR3 antagonist: -7

How did O=C(C1CCN(c2ncnc3c2nc2n3CCCCC2)CC1)N1CCN(c2cccc(Cl)c2)CC1 do in these assays?
CHO parental Ca: 5; GalR3 antagonist: -8; GPR7 antag: 5; OX1R antag-1: 31; OX1R antag-2: 26; OX1R Fluo8 conf: 22; CHO Ca counter: -2

What do the screens show for `O=C(O)c1cccc(NC(=O)c2cn(-c3ccccc3)nc2-c2cccc(Br)c2)c1`?
CHO parental Ca: 18; GalR3 antagonist: -12; GPR7 antag: -9; OX1R antag-1: 30; OX1R antag-2: 17; OX1R Fluo8 conf: 27; CHO Ca counter: 33*

What do the screens show for `CN1C=CC(=O)[C@@H](O)[C@H]1c1ccccc1Br`?
GalR3 antagonist: -7

Compound activity (PubChem)
